# In ChEMBL document CHEMBL1671809, “Discovery of phosphoric acid mono-{2-[(E/Z)-4-(3,3-dimethyl-butyrylamino)-3,5-difluoro-benzoylimino]-thiazol-3-ylmethyl} ester (Lu AA47070): a phosphonooxymethylene prodrug of a potent and selective hA(2A) receptor antagonist” (J Med Chem, 2011):
# Legend:
# [1] = target: Adenosine receptor A2a (Homo sapiens, UniProt P29274); assay: Displacement of [3H]-ZM241385 from human adenosine A2A receptor expressed in high five cells after 30 mins by scintillation counting
# Sequence of Adenosine receptor A2a (P29274 whole entry): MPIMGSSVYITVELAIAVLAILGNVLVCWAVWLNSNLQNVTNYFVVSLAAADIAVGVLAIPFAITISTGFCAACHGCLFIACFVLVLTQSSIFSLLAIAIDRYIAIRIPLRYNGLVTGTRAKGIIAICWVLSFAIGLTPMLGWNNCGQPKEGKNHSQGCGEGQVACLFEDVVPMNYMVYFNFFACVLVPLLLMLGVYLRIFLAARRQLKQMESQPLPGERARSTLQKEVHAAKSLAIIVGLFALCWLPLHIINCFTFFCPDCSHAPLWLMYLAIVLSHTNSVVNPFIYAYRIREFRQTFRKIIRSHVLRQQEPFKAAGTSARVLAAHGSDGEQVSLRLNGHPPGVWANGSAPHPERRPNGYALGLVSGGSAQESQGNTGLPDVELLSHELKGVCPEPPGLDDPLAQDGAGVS
# [2] = target: T1, Adenosine receptor A1 (Homo sapiens) (UniProt P30542); assay: Displacement of [3H]-DPCPX from human adenosine A1 receptor expressed in CHO cells at 10 uM after 30 mins by scintillation counting; type: cell-based
# T1 sequence (whole entry): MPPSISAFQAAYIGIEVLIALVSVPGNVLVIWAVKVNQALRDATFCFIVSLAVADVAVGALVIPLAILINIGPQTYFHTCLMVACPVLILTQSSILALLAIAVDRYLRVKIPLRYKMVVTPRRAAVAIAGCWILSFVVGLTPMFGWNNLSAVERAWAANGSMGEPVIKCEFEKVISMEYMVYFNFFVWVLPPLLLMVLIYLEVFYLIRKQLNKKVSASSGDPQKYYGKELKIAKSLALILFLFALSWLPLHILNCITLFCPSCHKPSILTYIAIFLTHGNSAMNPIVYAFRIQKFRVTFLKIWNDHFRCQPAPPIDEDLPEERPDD
# [3] = test system: Liver microsomes; assay: Intrinsic clearance in human liver microsomes at 1 uM after 60 mins by LC-MS/MS analysis; type: ADME, Microsome; details: 1 h
# Summary of the method: (§1)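 Compound at 1 μM with human or rat liver microsomes (0.5 mg protein/mL) plus NADPH at 37 C. Samples at 0, 5, 15, 30 and 60 min, quenched with acetonitrile, analysed by LC-MS/MS.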
# [4] = test system: Liver microsomes; assay: Intrinsic clearance in rat liver microsomes at 1 uM after 60 mins by LC-MS/MS analysis; type: ADME, Microsome; details: 1 h; summary of the method: as §1
# [5] = target: T2, Cytochrome P450 1A2 (Homo sapiens, UniProt P05177); assay: Inhibition of recombinant CYP1A2 after 28 mins; type: ADME
# T2 sequence (P05177 whole entry): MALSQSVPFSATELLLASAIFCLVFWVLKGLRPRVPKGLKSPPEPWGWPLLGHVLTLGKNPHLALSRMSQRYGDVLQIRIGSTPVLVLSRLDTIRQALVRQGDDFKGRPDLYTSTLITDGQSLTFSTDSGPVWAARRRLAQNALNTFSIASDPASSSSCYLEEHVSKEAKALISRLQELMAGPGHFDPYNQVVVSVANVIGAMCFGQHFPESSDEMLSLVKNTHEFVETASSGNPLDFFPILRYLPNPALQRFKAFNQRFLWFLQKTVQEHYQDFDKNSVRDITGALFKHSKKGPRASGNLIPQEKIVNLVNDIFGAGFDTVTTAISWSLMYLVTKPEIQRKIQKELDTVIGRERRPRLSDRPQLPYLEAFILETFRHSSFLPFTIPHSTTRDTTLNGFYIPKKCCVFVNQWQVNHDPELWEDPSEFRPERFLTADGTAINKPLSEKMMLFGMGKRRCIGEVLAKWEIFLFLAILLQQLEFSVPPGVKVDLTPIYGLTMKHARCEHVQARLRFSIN
# Summary of the method: (§2)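 Recombinant CYP supersomes incubated in phosphate buffer with eight compound concentrations (40-0.02 μM) and fluorogenic substrates. CYP1A2: 7-ethoxy-3-cyanocoumarin 10 μM, 28 min. CYP2C19: same substrate 50 μM, 45 min. CYP2D6: AMMC 3 μM, 45 min. CYP3A4: resorufin benzyl ether 100 μM, 30 min. Fluorescent metabolite read; IC50 relative to uninhibited controls.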
# [6] = target: Cytochrome P450 2C9 (Homo sapiens, UniProt P11712); assay: Inhibition of recombinant CYP2C9 after 45 mins; type: ADME
# Sequence of Cytochrome P450 2C9 (P11712 whole entry): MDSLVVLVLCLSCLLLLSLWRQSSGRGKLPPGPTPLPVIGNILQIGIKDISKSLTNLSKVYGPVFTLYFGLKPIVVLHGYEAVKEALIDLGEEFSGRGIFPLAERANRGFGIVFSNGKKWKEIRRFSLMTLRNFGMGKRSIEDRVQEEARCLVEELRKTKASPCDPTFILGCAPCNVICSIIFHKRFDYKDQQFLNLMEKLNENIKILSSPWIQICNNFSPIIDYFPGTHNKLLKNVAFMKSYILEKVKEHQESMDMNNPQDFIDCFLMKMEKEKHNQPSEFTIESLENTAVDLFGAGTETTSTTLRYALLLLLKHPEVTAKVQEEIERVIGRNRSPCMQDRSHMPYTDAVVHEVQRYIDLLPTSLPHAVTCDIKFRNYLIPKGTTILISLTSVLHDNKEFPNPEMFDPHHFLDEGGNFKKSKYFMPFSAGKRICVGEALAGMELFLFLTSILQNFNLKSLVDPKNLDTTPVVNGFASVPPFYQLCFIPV
# [7] = target: Cytochrome P450 2C19 (Homo sapiens, UniProt P33261); assay: Inhibition of recombinant CYP2C19 after 45 mins; type: ADME; summary of the method: as §2
# Sequence of Cytochrome P450 2C19 (P33261 whole entry): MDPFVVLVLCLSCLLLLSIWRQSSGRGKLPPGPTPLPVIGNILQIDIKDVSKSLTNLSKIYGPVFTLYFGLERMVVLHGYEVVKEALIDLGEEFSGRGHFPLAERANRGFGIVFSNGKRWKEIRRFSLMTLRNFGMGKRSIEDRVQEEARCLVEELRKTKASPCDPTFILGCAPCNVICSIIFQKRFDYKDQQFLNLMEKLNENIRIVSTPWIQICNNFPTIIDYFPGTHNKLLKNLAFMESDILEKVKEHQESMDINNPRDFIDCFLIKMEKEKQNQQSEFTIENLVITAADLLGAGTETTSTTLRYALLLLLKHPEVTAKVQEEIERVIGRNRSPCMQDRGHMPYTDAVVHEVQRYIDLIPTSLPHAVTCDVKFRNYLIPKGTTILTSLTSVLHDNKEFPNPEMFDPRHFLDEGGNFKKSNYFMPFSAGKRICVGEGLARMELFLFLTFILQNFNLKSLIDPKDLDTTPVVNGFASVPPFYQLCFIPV
# [8] = target: Cytochrome P450 2D6 (Homo sapiens, UniProt P10635); assay: Inhibition of recombinant CYP2D6 after 45 mins; type: ADME; summary of the method: as §2
# Sequence of Cytochrome P450 2D6 (P10635 whole entry): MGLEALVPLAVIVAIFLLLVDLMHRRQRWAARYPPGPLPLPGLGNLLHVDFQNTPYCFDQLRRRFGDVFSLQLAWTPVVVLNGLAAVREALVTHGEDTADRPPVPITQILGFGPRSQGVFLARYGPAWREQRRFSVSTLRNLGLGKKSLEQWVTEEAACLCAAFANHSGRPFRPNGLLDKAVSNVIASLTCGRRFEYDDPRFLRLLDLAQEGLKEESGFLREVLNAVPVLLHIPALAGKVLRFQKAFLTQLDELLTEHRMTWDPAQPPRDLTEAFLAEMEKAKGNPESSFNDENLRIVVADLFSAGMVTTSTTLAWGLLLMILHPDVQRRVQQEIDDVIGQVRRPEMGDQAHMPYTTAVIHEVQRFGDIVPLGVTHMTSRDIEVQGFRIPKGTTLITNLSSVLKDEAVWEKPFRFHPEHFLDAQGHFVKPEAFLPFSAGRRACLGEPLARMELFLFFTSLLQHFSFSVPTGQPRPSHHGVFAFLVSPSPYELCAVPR
# [9] = target: Cytochrome P450 3A4 (Homo sapiens, UniProt P08684); assay: Inhibition of recombinant CYP3A4 after 30 mins; type: ADME
# Sequence of Cytochrome P450 3A4 (P08684 whole entry): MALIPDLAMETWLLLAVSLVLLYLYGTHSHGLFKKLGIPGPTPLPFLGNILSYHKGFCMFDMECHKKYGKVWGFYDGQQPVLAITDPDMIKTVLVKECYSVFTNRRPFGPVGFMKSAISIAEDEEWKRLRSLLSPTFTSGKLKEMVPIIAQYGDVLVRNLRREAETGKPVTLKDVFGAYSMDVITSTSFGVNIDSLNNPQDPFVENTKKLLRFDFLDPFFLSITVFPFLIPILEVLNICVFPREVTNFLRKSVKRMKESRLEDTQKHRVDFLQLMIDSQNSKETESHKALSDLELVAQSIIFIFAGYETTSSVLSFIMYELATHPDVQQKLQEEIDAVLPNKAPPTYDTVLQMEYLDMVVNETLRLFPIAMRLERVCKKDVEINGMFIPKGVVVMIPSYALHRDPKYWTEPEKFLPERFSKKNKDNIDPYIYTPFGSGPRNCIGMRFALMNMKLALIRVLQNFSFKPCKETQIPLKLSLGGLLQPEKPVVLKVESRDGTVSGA
# Summary of the method: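 Recombinant CYP supersomes incubated in phosphate buffer with eight compound concentrations (40-0.02 μM) and fluorogenic substrates. CYP3A4: resorufin benzyl ether 100 μM, 30 min. Fluorescent metabolite read; IC50 relative to uninhibited controls.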
# [10] = test system: Caco-2; assay: Efflux ratio of permeability from basolateral to apical over apical to basolateral side in human Caco2 cells after 21 to 28 days by LC-MS/MS analysis
# [11] = target: T3, Adenosine receptor A1 (Homo sapiens, UniProt P30542); assay: Displacement of [3H]-DPCPX from human adenosine A1 receptor expressed in CHO cells after 30 mins by scintillation counting; type: cell-based
# T3 sequence (P30542 whole entry): T1 sequence (whole entry)
# Summary of the method: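 CHO-hA1 membranes at 10.8 μg protein/well, pretreated with adenosine deaminase (2 U/mL, 30 min, 37 C), were incubated with 1 nM [3H]-DPCPX in 50 mM Tris/HCl pH 7.4 for 30 min at 25 C across 10 compound concentrations. Filtration on PEI-soaked GF/B, scintillation counting. Nonspecific binding by CGS15943. Ki by Cheng-Prusoff. Means of ≥2 determinations.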
# [12] = organism: Homo sapiens; assay: Selectivity ratio of Ki for human adenosine A1 receptor to Ki for human adenosine A2A receptor
# [13] = test system: Mus musculus; assay: Reversal of haloperidol-induced hypolocomotion in po dosed NMRI mouse administered 30 mins before haloperidol challenge measured for 20 mins; type: functional
# Summary of the method: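 Male NMRI mice (n = 8/group) were given compound po in 25% cremophor/saline, then haloperidol 0.63 mg/kg sc 30 min later. After 15 min they went into photocell activity boxes, and locomotion was recorded for 20 min. ED50 by sigmoidal fit with top 100 and bottom 0.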
# [14] = target: T1, Adenosine receptor A1 (Homo sapiens); assay: Displacement of [3H]-DPCPX from human adenosine A1 receptor expressed in CHO cells at 2000 nM after 30 mins by scintillation counting
# [15] = Aqueous solubility of the compound at pH 4; type: physicochemical; details: water
# [16] = Chemical stability of the compound assessed as half life; type: physicochemical
# Summary of the method: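 Prodrug was dissolved in water, filtered, and diluted to approximately 0.05 mg/mL in buffers of different pH. Sealed vials were stored at 50 C to accelerate hydrolysis. Samples were diluted 1:1 with acetonitrile and analysed by HPLC for prodrug and hydrolysis products.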
# [17] = test system: Rattus norvegicus; assay: Tmax in Sprague-Dawley rat assessed as 4-(3,3-Dimethyl-butyrylamino)-3,5-difluoro-N-thiazol-2-yl-benzamide level at 1.4 mg/kg, po; type: ADME, organism-based; parameters: dose 1.4 mg/kg, route oral; details: in vivo
# Summary of the method: (§3)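 Prodrugs dosed po in aqueous 10% hydroxypropyl β-cyclodextrin (2 mL/kg) to rats; doses expressed as parent-drug equivalents; n = 3. Six tail-vein blood samples (~100 μL) taken between 5 and 420 min. Parent drug in plasma measured by HTLC-MS/MS. Profiles fitted with a one-compartment model; AUC extrapolated to infinity.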
# [18] = test system: Rattus norvegicus; assay: Cmax in Sprague-Dawley rat assessed as 4-(3,3-Dimethyl-butyrylamino)-3,5-difluoro-N-thiazol-2-yl-benzamide level at 1.4 mg/kg, po; type: ADME, organism-based; parameters: dose 1.4 mg/kg, route oral; details: in vivo; summary of the method: as §3
# [19] = test system: Rattus norvegicus; assay: Oral bioavailability in Sprague-Dawley rat assessed as 4-(3,3-Dimethyl-butyrylamino)-3,5-difluoro-N-thiazol-2-yl-benzamide level at 1.4 mg/kg; type: ADME, organism-based; details: in vivo; summary of the method: as §3
Compound,Ki [1],inhibition [2],IC50 [5],IC50 [7],IC50 [8],Ki [11],also measured
CC(C)CC(=O)Nc1ccc(C(=O)Nc2nccs2)cc1,90 nM,64%,> 40000 nM,> 40000 nM,> 40000 nM,,CL [3]: 1.6 L/min; CL [4]: 12 mL/min; IC50 [6]: > 40000 nM; IC50 [9]: > 40000 nM; Ratio [10]: 0.7
Cc1cnc(NC(=O)c2ccc(NC(=O)CC(C)(C)C)cc2)s1,120 nM,,,,,1100 nM,
CC(C)(C)CC(=O)Nc1ccc(C(=O)Nc2nccs2)cc1Cl,22 nM,,,,,210 nM,Ratio Ki [12]: 10
CC(C)C(=O)Nc1ccc(C(=O)Nc2nccs2)cc1,300 nM,,,,,,
CCC(=O)Nc1ccc(C(=O)Nc2nccs2)cc1,890 nM,31%,,,,,
CCn1c(=O)c2c(nc(/C=C/c3ccc(OC)c(OC)c3)n2C)n(CC)c1=O [ISTRADEFYLLINE],,,> 40000 nM,> 40000 nM,> 40000 nM,,CL [3]: 0.1 L/min; CL [4]: 11 mL/min; ED50 [13]: 0.13 mg/kg
COCCOc1ccc(N2CCN(CCn3ncc4c3nc(N)n3nc(-c5ccco5)nc43)CC2)cc1 [PRELADENANT],,,> 40000 nM,> 40000 nM,> 40000 nM,,ED50 [13]: 0.4 mg/kg; inhibition [14]: 30%; Ratio [10]: 1.1
CC(C)(C)CC(=O)Nc1ccc(C(=O)Nc2nccs2)c(Cl)c1,180 nM,14%,,,,,
CCCCC(=O)Nc1ccc(C(=O)Nc2nccs2)cc1,190 nM,69%,> 40000 nM,> 40000 nM,> 40000 nM,,CL [3]: 2.3 L/min; CL [4]: 54 mL/min; IC50 [6]: 40000 nM; IC50 [9]: > 40000 nM; Ratio [10]: 0.7
Cc1cc(C(=O)Nc2nccs2)ccc1NC(=O)CC(C)(C)C,19 nM,,,,,460 nM,Ratio Ki [12]: 24
CC[C@H](C)[C@H](N)C(=O)OCn1ccs/c1=N\C(=O)c1cc(F)c(NC(=O)CC(C)(C)C)c(F)c1,,,,,,,solubility [15]: 19.4 mg/mL; half-life [16]: 24 min; Tmax [17]: 54 min; Cmax [18]: 381 ng/mL; F [19]: 31%
CC(C)(C)CC(=O)Nc1ccc(C(=O)Nc2ncc(Cl)s2)cc1,28 nM,,,,,220 nM,
Cc1cc(NC(=O)CC(C)(C)C)ccc1C(=O)Nc1nccs1,200 nM,36%,,,,,
